Screening data as filed in PubChem.
Compounds with a hit are over-represented: about 0.94% of the library has one in this group of screens.
GalR3 antag = antagonists of human GalR3. HEK293 GalR3-CNG cAMP membrane potential fluorescence; galR3 body fused to GalR1 C-terminus. inhibition, % at 3 µM. hit rate 0.44% among 360,000. AID 651719;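 active = inhibition above the screen-wide average plus 3 SD, cut at about 13% in these data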;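 also: forskolin and galanin both at EC90 stimulate the cells; cAMP rise reported by CNG channel membrane potential dye signal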
GC-B act = GC-B (human) receptor activation. HEK293-GC-B cells, CNP EC30, cGMP TR-FRET; 0% at EC30 CNP, 100% saturating CNP. activation, % at 10 µM. hit rate 0.11% among 370,000. AID 1920062;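 active = activation at 10 µM reaching about 35% in either raw or pattern-adjusted values, limit read from the data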
GC-A act = GC-A (human) enzyme activation. P16066. hit rate 0.14% among 370,000. HEK293 GC-A cells, cGMP TR-FRET, EC30 ANP; 0% at EC30 ANP, 100% saturating ANP. activation, % at 10 µM; in the data active = activation above about 40%
Arrestin-AP2 inh = human beta-arrestin and AP2 interaction inhibition | hit rate 0.31% among 340,000 | FITC-arrestin peptide / GST-AP2 beads, flow cytometry; AP2 beta2 appendage carries R879A mutation | AID 504490 | inhibition, % at 10 µM;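 active = inhibition above a set limit, near 3 SD of compounds lacking own fluorescence, cut at about 54% in these data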
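Measured by: flow cytometry, FL1 (488/535 nm); Material: AP2 appendage R879A on GSH beads; Evaluation: percent response; Timing: pre-incubation 12 min, peptide binding 1 h, room temperature; Also added: 50 nM FITC-arrestin peptide; Medium: PBS with 0.05% Tween 20 and 0.1% BSA.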
Arr AP2 CP1 = human beta-arrestin and AP2 interaction inhibition, cherry pick; hit rate 2% among 1,300; GST-AP2 beads, FITC arrestin peptide binding, flow cytometry; GST-fused beta2-adaptin appendage, R879A mutant; shares compounds with Arrestin-AP2 inh; inhibition, % at 10 µM; AID 504908;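 active = inhibition above a set limit, roughly 3 SD of non-fluorescent compound noise, cut at about 38% in these data; inactive = inhibition at or below that limit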;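 also: loss of bead fluorescence from 50 nM FITC arrestin peptide bound to appendage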
GST-FITC bead = counter-screen for beta-arrestin AP2 inhibitors: GST-GSH bead binding; hit rate 2% among 1,300; shares compounds with Arrestin-AP2 inh; GST-fluorescein binding to GSH beads, fluorescence; inhibition, % at 10 µM;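 active = inhibition above 50%, about 3 SD of the inhibition seen with non-fluorescent compounds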;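 also: fluorescein maleimide labelled GST captured on 4 micron glutathione beads; higher means more loss of bead fluorescence from quenching or blocked binding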
Large screens that a line does not name were inactive (follow-up assays come after a bar, where shown).

CCn1c(C(=O)NCCCc2ccccc2)cc2sccc21	Arrestin-AP2 inh 58 | Arr AP2 CP1 inactive | GST-FITC bead inactive
CCN(CC)CCCNc1cc2n(c(=O)n1)CCc1cc(OC)c(OC)cc1-2	none
Cc1cc(OCC(=O)Nc2nccs2)c2c(C)cc(=O)oc2c1	Arrestin-AP2 inh 60 | Arr AP2 CP1 inactive | GST-FITC bead inactive
Cc1cc(NC(=O)c2ccccc2F)n(-c2nc3ccccc3[nH]2)n1	none | Arr AP2 CP1 inactive | GST-FITC bead inactive
CC(C)C[C@@H]1NC(=O)[C@H]2C[C@]3(c4ccccc4)c4ccccc4N[C@H]3N2C1=O	none (no result: GalR3 antag, Arrestin-AP2 inh)
CCOC(=O)C1=C(COC(=O)CC(C)c2ccccc2)NC(=O)NC1C (centres undefined)	none | Arr AP2 CP1 inactive | GST-FITC bead inactive
COC(=O)[C@]12C[C@H](CC(=O)NCCCCc3ccccc3)C(=O)N(Cc3ccc(Cl)cc3Cl)C1=C[C@H](C(C)C)O[C@@H]2C1CC1	none (no result: GalR3 antag, Arrestin-AP2 inh)
COc1cccc(C(=O)N[C@H](C(=O)N2CCC[C@H]2C(=O)NCc2ccccc2)c2ccccc2)c1	none (no result: Arrestin-AP2 inh)
Cc1ccccc1Cn1cc(CN2[C@H](Cc3ccccc3)COc3cc(Br)ccc3S2(=O)=O)nn1	none (no result: GalR3 antag, Arrestin-AP2 inh)
O=C(NNC(=O)c1ccc(Cl)nc1)c1ccncc1	Arrestin-AP2 inh 57 | Arr AP2 CP1 inactive | GST-FITC bead inactive
CCOC(=O)C1=C(COC(=O)Cc2c(F)cccc2Cl)NC(=O)NC1C (centres undefined)	GC-B act 36 | Arr AP2 CP1 inactive | GST-FITC bead inactive
CCn1c(CC(=O)Nc2ccc(OC)cc2)nnc1SCC(=O)N1CCOCC1	Arrestin-AP2 inh 66 | Arr AP2 CP1 inactive | GST-FITC bead inactive
CCCOc1ccc(C2C(C(=O)c3ccc(C)o3)=C(O)C(=O)N2Cc2ccco2)cc1OCC (centres undefined)	Arrestin-AP2 inh 64 | Arr AP2 CP1 inactive | GST-FITC bead inactive
Cc1cc(C)cc(NC(=O)C(=O)NCC2CCCN2S(=O)(=O)c2cccs2)c1 (centres undefined)	Arrestin-AP2 inh 69 | Arr AP2 CP1 inactive | GST-FITC bead inactive
O=C(Cn1nc(Cl)nc1Cl)c1ccccc1	Arrestin-AP2 inh 55 | Arr AP2 CP1 inactive | GST-FITC bead inactive
Cc1cc(C)cc(N(CC(=O)NCc2ccco2)C(=O)CCC(=O)Nc2nccs2)c1	none
Cc1cc(NC(=O)c2c(F)cccc2Cl)n(-c2nc3ccccc3[nH]2)n1	Arrestin-AP2 inh 99 | Arr AP2 CP1 inactive | GST-FITC bead inactive
N#Cc1nc(COc2ccccc2)oc1NCCN1CCOCC1	none
CCn1c(SCC(=O)NN=Cc2cc(OC)ccc2OC)nnc1-c1ccc(OC)cc1	none (no result: GalR3 antag, Arrestin-AP2 inh)
O=C1CN(C(=O)/C=C/c2ccccc2)CCN1	Arrestin-AP2 inh 57 | Arr AP2 CP1 inactive | GST-FITC bead inactive
CC(O)c1nc2ccccc2n1Cc1ccccc1 (centres undefined)	Arrestin-AP2 inh 54 | Arr AP2 CP1 inactive | GST-FITC bead inactive
O=C(N/N=C/c1ccc([N+](=O)[O-])o1)C(O)c1ccccc1 (centres undefined)	none
O=C(N[C@H](C(=O)N1CCC[C@H]1C(=O)NC1CCCC1)c1ccccc1)c1ccc(Cl)cc1Cl	none (no result: Arrestin-AP2 inh)
OCCOCCn1c(C(CO)Nc2nc(-c3ccc(Cl)cc3)cs2)nc2ccccc21 (centres undefined)	none
Cc1cccc2c1N(C)C(=O)C2=O	none
C[C@@H]1CN(c2ccc(N3CCNC[C@H]3C)cc2C#N)C[C@H](C)O1	none (no result: Arrestin-AP2 inh)
Cc1cc(NC(=O)c2ccc(C)s2)n(-c2nc3ccccc3[nH]2)n1	none | Arr AP2 CP1 inactive | GST-FITC bead inactive
C=CCN1C(=O)/C(=C/c2ccc(-c3ccc(F)cc3)o2)SC1=S	Arrestin-AP2 inh 67 (no result: GalR3 antag) | Arr AP2 CP1 inactive | GST-FITC bead inactive
COC(=O)c1sc(-c2ccc(Cl)cc2)cc1NC(=O)COCC(=O)O	none
CCOC(=O)COc1ccc2c(C#N)c3ccccn3c2c1	Arrestin-AP2 inh 56 | Arr AP2 CP1 inactive | GST-FITC bead inactive
Nc1[nH]c(C(=O)c2ccccc2)c(-c2ccccc2[N+](=O)[O-])c1C(=O)NCCc1c[nH]c2ccccc12	none (no result: Arrestin-AP2 inh)
